Laboratory results: PMC7781011 (Journal of Inflammation Research, 2020)
Entries after “also recorded” stand apart in the source; their conditions may differ.

Legend:
[1] = test system: carrageenan-induced hind paw edema of rats; assay: Carrageenan-induced rat paw edema model; assay type: in vivo, rat (male Fischer F344); conditions: for TXB2 levels in paw exudates / LTB4 levels in paw exudates / PGE2 levels in paw exudates / PGI2 levels in paw exudates: 400 ppm; for edema inhibition (maximum): 400 ppm in diet (oral), 3 hours after carrageenan injection; for LTB4 levels in paw exudates / PGE2 levels in paw exudates / PGI2 levels in paw exudates: compared to control (vehicle)
In short: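 Male F344 rats (350–400 g) fed AIN-76A diet, either control or with compound or reference inhibitor at 400 ppm; separate saline group. 0.1 mL 1% λ-carrageenan in saline injected subplantar into left hind paw, saline into right. Dorsiventral paw thickness by digital caliper before and 1–6 h after injection; % edema inhibition. Paw exudate PGE2, LTB4, TXB2 and PGI2 measured by ELISA. Stomach and organs examined for ulcers.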

rat mPGES-1 = biological target: T1, rat mPGES-1 (Rattus norvegicus, UniProt Q9JHF3); assay: Cell-free mPGES-1 assay; assay type: biochemical; conditions: IC50 mPGES-1, cell-free
T1 sequence (Q9JHF3 1-153): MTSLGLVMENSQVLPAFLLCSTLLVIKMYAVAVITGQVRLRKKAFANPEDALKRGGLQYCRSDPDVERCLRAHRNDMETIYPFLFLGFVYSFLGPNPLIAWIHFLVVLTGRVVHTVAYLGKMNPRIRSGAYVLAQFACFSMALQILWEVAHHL

human mPGES-1 = biological target: T2, human mPGES-1 (Homo sapiens, UniProt O14684); assay: Cell-free mPGES-1 assay; assay type: biochemical
T2 sequence (O14684 1-152): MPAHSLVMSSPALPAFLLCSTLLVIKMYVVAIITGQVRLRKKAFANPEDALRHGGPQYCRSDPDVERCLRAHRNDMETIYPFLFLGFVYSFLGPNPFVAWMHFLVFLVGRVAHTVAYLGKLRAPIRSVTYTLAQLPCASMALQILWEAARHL
In short: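 Enzyme in 15 mM Tris-HCl pH 7.4 with 1 mM GSH, preincubated 20 min with compound (0.1–100 µM); plate held 15 min at 20°C. PGH2 (final 2.8 µM) added, 45 s at room temperature, then stopped with SnCl2 in 1N HCl. PGE2 by ELISA, in triplicate, % inhibition versus untreated. Human enzyme from E. coli or commercial; mouse enzyme from vas deferens/seminal vesicles. IC50 by four-parameter nonlinear regression.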

mouse 5-LOX = biological target: T3, mouse 5-LOX (Mus musculus, UniProt P48999); assay: Cell-free fluorometric 5-LOX assay; assay type: biochemical
T3 sequence (P48999 1-674): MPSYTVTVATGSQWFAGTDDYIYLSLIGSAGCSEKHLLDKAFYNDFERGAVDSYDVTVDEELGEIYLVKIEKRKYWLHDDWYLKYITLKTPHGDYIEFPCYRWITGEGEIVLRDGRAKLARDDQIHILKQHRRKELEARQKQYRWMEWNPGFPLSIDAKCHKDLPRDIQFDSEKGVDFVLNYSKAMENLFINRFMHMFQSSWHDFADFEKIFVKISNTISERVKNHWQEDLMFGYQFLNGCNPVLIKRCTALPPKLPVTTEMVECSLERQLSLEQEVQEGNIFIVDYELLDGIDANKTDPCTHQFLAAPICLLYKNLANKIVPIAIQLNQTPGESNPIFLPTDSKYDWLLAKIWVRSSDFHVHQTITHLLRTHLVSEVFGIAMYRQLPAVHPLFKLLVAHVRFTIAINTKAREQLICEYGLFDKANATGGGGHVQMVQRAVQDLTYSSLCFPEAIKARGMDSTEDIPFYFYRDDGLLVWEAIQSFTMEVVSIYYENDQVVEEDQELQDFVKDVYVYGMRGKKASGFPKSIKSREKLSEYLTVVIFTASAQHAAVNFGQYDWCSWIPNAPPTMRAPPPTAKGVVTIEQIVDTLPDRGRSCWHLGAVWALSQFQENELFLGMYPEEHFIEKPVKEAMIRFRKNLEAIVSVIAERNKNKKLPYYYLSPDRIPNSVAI

human 5-LOX = biological target: T4, human 5-LOX (Homo sapiens, UniProt P09917); assay: Cell-free fluorometric 5-LOX assay; assay type: biochemical; conditions: IC50 5-LOX
T4 sequence (P09917 1-674): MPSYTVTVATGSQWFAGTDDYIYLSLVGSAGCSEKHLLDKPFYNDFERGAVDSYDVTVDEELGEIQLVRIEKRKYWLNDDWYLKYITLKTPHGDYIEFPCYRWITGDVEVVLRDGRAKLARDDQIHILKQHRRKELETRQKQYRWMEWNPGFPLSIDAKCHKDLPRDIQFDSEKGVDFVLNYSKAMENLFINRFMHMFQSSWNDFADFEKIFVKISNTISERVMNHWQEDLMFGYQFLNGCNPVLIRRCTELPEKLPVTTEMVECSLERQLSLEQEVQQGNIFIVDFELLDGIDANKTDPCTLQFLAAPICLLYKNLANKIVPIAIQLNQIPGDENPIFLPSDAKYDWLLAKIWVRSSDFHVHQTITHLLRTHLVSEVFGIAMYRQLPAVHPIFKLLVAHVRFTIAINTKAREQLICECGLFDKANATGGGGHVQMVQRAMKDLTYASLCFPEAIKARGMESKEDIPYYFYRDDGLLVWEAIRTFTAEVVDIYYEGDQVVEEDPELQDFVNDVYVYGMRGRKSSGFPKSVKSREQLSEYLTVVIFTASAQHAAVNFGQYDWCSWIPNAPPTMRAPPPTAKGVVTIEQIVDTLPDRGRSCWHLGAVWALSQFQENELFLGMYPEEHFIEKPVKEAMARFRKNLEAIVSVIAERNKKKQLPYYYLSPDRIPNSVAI

mouse COX-2 = biological target: T5, mouse COX-2 (Mus musculus, UniProt Q05769); assay: Cell-free fluorometric COX-2 assay; assay type: biochemical
T5 sequence (Q05769 18-604): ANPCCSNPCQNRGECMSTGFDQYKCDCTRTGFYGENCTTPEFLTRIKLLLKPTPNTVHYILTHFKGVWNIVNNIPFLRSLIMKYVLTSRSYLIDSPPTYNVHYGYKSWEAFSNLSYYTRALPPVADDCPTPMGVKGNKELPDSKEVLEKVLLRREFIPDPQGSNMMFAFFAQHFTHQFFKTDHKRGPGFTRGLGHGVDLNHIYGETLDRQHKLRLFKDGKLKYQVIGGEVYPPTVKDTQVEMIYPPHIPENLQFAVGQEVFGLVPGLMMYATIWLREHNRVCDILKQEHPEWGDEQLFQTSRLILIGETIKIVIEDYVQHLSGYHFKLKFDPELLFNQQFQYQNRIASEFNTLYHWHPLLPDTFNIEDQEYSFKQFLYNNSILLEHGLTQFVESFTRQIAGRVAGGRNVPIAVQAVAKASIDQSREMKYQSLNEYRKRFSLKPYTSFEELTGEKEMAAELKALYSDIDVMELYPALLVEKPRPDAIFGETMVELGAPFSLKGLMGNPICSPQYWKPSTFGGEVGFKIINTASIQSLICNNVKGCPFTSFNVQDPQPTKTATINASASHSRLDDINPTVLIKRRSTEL

SMILES	TXB2 levels in paw exudates [1]	gastrointestinal (and other) toxicity ([1]; 400 ppm in diet)	edema inhibition (maximum) [1] [%]	LTB4 levels in paw exudates [1]	PGE2 levels in paw exudates [1]	PGI2 levels in paw exudates [1]	IC50 (rat mPGES-1) [µM]	IC50 (human mPGES-1) [µM]	IC50 (mouse 5-LOX) [µM]	IC50 (human 5-LOX) [µM]	inhibition of COX-2 activity (mouse COX-2; cell-free, mouse, up to the tested range of 1 mM)	IC50 (mouse COX-2) [µM]
CC1(C)Cc2c(-c3ccccc3)c(-c3ccc(Cl)cc3)c(CC(=O)NCC(=O)O)n2C1 [LFA-9, 2-[[2-[2-(4-chlorophenyl)-6,6-dimethyl-1-phenyl-5,7-dihydropyrrolizin-3-yl]acetyl]amino]acetic acid]	maintained homeostasis	did not show any gastrointestinal toxicity; also recorded: did not show any gastrointestinal and any other toxicities	70.4	reduced	reduced	spared	1.4	0.87	2.64	2.75	did not show inhibition	
CC1(C)Cc2c(-c3ccccc3)c(-c3ccc(Cl)cc3)c(CC(=O)O)n2C1 [Licofelone, reference compound]	reduced		61.7	reduced	reduced	reduced	12.3	14	2.34	2.13		2.01
